Laboratory results taken from ChEMBL document CHEMBL4041491, “Imidazo[1,2-a]pyrazin-8-amine core for the design of new adenosine receptor antagonists: Structural exploration to target the A3 and A2A subtypes” (Eur J Med Chem, 2017).
pKi: −log10 of the molar value.

Columns and labels:
Adenosine receptor A3 [1] = target: T1, Adenosine receptor A3 (Homo sapiens, UniProt P0DMS8); assay: Displacement of [125I]AB-MECA from human adenosine A3 receptor expressed in CHO cell membranes after 120 mins by scintillation counting method
T1 sequence (P0DMS8 whole entry, looked up): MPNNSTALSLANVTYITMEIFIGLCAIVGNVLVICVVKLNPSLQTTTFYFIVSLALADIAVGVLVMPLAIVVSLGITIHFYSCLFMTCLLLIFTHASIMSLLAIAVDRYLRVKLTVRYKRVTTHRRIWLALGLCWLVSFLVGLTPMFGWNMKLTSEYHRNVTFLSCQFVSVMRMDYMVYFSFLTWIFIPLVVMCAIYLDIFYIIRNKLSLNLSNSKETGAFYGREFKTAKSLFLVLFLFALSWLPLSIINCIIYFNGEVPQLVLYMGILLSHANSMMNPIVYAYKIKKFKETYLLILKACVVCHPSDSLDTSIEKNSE
Procedure, shortened: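 hA3 CHO membranes (50 µg protein) with 0.5 nM [125I]AB-MECA in 50 mM Tris HCl, 10 mM MgCl2, 1 mM EDTA, pH 7.4, 120 min at 4 °C. Six to eight ligand concentrations, or 1 µM for percent inhibition. Nonspecific binding with 1 µM AB-MECA; GF/B filtration. Ki by Cheng–Prusoff, four assays in duplicate, means ± SEM.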

[2] = target: T2, Adenosine receptor A1 (Homo sapiens) (UniProt P30542); assay: Displacement of [3H]DPCPX from human adenosine A1 receptor expressed in CHO cell membranes at 1 uM after 120 mins by scintillation counting method relative to control
T2 sequence (whole entry): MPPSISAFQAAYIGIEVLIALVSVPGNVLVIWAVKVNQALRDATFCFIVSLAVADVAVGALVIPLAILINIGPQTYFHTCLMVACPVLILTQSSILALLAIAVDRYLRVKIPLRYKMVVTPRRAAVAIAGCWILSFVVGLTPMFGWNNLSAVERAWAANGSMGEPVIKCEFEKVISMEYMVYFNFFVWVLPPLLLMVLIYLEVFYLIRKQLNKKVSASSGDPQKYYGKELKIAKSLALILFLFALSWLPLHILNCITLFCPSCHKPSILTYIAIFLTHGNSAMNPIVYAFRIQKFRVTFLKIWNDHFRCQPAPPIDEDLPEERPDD
Procedure, shortened: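 hA1 CHO membranes (50 µg protein) with 1 nM [3H]DPCPX in 50 mM Tris HCl pH 7.4, 120 min at 25 °C. Six to eight antagonist concentrations, or 1 µM for percent inhibition. Nonspecific binding with 1 µM DPCPX. Ki via Cheng–Prusoff, four assays in duplicate, means ± SEM.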

Adenosine receptor A2a = Adenosine receptor A2a (Homo sapiens, UniProt P29274); assay: Displacement of [3H]ZM241385 from human adenosine A2A receptor expressed in CHO cell membranes at 1 uM after 60 mins by scintillation counting method relative to control
Chain of Adenosine receptor A2a (P29274 whole entry): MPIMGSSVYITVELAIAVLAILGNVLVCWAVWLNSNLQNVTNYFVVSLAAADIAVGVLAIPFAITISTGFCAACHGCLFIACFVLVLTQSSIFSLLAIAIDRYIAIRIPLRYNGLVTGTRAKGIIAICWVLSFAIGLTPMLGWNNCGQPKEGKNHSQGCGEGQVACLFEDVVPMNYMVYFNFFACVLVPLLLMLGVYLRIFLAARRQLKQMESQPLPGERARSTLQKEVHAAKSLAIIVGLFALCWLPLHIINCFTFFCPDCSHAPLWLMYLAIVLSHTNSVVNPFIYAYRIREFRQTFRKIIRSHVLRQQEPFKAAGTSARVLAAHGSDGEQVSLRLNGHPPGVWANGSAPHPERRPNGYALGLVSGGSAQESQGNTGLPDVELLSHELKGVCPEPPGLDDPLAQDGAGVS
Procedure, shortened: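 hA2A CHO membranes (50 µg protein) with 1 nM [3H]ZM241385 in 50 mM Tris HCl, 10 mM MgCl2, pH 7.4, 60 min at 4 °C. Six to eight antagonist concentrations, or 1 µM for percent inhibition. Nonspecific binding with 1 µM ZM241385. Ki via Cheng–Prusoff, four assays in duplicate, means ± SEM.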

[3] = target: T3, Adenosine receptor A2b (Homo sapiens) (UniProt P29275); assay: Antagonist activity at human A2B receptor expressed in CHO cells assessed as inhibition of NECA-stimulated cAMP production at 1 uM by [3H]cAMP competition binding based scintillation counting method relative to control; type: functional, cell-based
T3 sequence (whole entry): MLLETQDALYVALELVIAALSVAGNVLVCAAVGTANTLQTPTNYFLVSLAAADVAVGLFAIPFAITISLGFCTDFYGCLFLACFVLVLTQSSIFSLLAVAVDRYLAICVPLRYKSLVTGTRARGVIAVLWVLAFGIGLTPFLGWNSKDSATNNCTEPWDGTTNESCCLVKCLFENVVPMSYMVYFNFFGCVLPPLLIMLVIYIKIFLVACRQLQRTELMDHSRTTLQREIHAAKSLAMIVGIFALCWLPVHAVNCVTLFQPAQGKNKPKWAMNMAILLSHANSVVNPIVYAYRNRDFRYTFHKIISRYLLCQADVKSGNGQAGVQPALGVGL
Procedure, shortened: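 Transfected CHO cells (1 × 10^6/assay) in buffered saline pH 7.4 with adenosine deaminase 2 IU/ml and Ro 20-1724, preincubated 10 min at 37 °C. Test compound at 1 μM against 200 nM NECA-stimulated cAMP. TCA stop, ether extraction, cAMP measured by [3H]cAMP competition binding to bovine adrenal binding protein. Result given as percent inhibition.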

Adenosine receptor A3 [4] = target: T1, Adenosine receptor A3; assay: Displacement of [125I]AB-MECA from human adenosine A3 receptor expressed in CHO cell membranes at 1 uM after 120 mins by scintillation counting method relative to control

pKi (Adenosine receptor A3 [1])	inhibition [2]	inhibition (Adenosine receptor A2a)	inhibition [3]	inhibition (Adenosine receptor A3 [4])	SMILES
6.61	32%	1%	25%	–	O=C(Nc1nccn2cc(-c3ccccc3)nc12)C(c1ccccc1)c1ccccc1
7.42	1%	1%	2%	–	O=C(Nc1nc(-c2ccccc2)cn2cc(-c3ccccc3)nc12)c1ccc(F)cc1
–	24%	13%	22%	42%	O=C(Nc1nccn2cc(-c3ccccc3)nc12)c1cccnc1
6.81	1%	1%	1%	–	O=C(Nc1nc(-c2ccccc2)cn2cc(-c3ccccc3)nc12)c1ccc(Cl)cc1
–	29%	11%	27%	24%	COc1ccc(-c2cn3cc(Br)nc(N)c3n2)cc1
–	21%	12%	1%	5%	Nc1nccn2cc(-c3ccco3)nc12
–	7%	9%	3%	1%	Nc1nc(-c2cccc(C(=O)O)c2)cn2cc(-c3ccccc3)nc12
–	1%	1%	1%	1%	COc1ccc(-c2cn3ccnc(N)c3n2)cc1
–	20%	23%	16%	23%	COc1ccc(-c2cn3cc(-c4ccccc4)nc3c(N)n2)cc1
–	7%	1%	1%	22%	O=C(Nc1nccn2cc(-c3ccco3)nc12)c1ccccc1
7.17	10%	1%	2%	–	O=C(Nc1nc(-c2ccccc2)cn2cc(-c3ccccc3)nc12)c1ccco1
–	25%	34%	19%	40%	O=C(Nc1nccn2cc(-c3ccccc3)nc12)c1ccco1
–	10%	1%	4%	1%	Nc1nc(-c2ccc(OCc3ccccc3)cc2)cn2cc(-c3ccccc3)nc12
6.65	1%	1%	3%	–	Cc1ccc(C(=O)Nc2nc(-c3ccccc3)cn3cc(-c4ccccc4)nc23)cc1
6.51	3%	1%	1%	–	COc1ccc(-c2cn3cc(-c4ccccc4)nc(NC(=O)c4ccccc4)c3n2)cc1
–	37%	33%	7%	8%	Nc1nc(-c2cccc(NC(=O)Cc3ccccc3)c2)cn2cc(-c3ccccc3)nc12
–	28%	38%	13%	20%	Nc1nc(-c2ccco2)cn2cc(-c3ccccc3)nc12
–	30%	13%	30%	12%	Nc1nccn2cc(-c3ccccc3)nc12
–	26%	21%	10%	45%	Cc1ccc(C(=O)Nc2nccn3cc(-c4ccccc4)nc23)cc1
–	3%	1%	2%	1%	Nc1nc(-c2ccc(Cl)cc2)cn2cc(-c3ccccc3)nc12
–	1%	1%	1%	6%	O=C(Nc1ccccc1)Nc1nccn2cc(-c3ccccc3)nc12
–	1%	1%	3%	31%	O=C(c1ccc(F)cc1)N(C(=O)c1ccc(F)cc1)c1nc(-c2ccccc2)cn2cc(-c3ccccc3)nc12
–	37%	24%	30%	21%	COc1cccc(-c2cn3cc(-c4ccccc4)nc3c(N)n2)c1
